Data set [1] concerns the target Metabotropic glutamate receptor 5 (Rattus norvegicus, UniProt P31424). Put plainly: Modulation of rat mGlu5 receptor assessed as calcium mobilization by cell based fluorescence assay. The class given is functional. In a few lines: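 Calcium mobilization assay with fluorescence read-out in cells expressing mGlu5; full concentration-response curves; % Glu Max is the amplitude of response with 30 μM test compound as a percentage of the maximal response to 100 μM glutamate; values averaged over n-3.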
A general note: A change in cytosolic calcium serves as a functional read-out for many receptors and channels.

In a further data set the test system is Plasma. Put plainly: Fraction unbound in rat plasma. Format: ADME, cell-free.
The nature of data set [2]: Plasma clearance in rat at 0.2 mg/kg, iv administered as cassette dose. Format: ADME, organism-based.
Data set [3] concerns the target Metabotropic glutamate receptor 3 (Rattus norvegicus, UniProt P31422). Put plainly: Negative allosteric modulation of rat mGlu3 receptor assessed as calcium mobilization by cell based fluorescence assay. The class given is functional. In a few lines: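 Cell line stably expressing rat mGlu3 with the promiscuous G-protein Gα15. Calcium mobilization with fluorescence read-out, inhibition of the glutamate response. Full concentration-response curves, top concentration 30 μM. % Glu Max is the response with 30 μM test compound as a percentage of the maximal response to 100 μM glutamate. Values averaged over n-3.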

Data set [4] is described as follows: Half life in rat at 0.2 mg/kg, iv administered as cassette dose. The class given is ADME, organism-based. As to conditions: in vivo.
Data set [5] is described as follows: Volume of distribution at steady state in rat at 0.2 mg/kg, iv administered as cassette dose. Format: ADME, organism-based. As to conditions: in vivo, read-out: Vdss.
The target of data set [6] is Metabotropic glutamate receptor 3 (Rattus norvegicus) (UniProt P31422). Put plainly: Negative allosteric modulation of rat mGlu3 receptor assessed as amplitude response at 30 uM relative to glutamate. In a few lines:
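Calcium mobilization in cell line stably expressing rat mGlu3 with promiscuous Gα15; fluorescence read-out; amplitude of glutamate response with 30 μM test compound expressed as percentage of maximal response (100 μM glutamate); average of n = 3.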

Data set [7] addresses Metabotropic glutamate receptor 5 (Rattus norvegicus) (UniProt P31424). Put plainly: Negative allosteric modulation of rat mGlu5 receptor assessed as calcium mobilization by cell based fluorescence assay. The class given is functional.
For data set [8] the target is unchanged. Kind of data set: Modulation of rat mGlu5 receptor assessed as assessed as calcium mobilization at 30 uM by cell based fluorescence assay. Format: functional.
For data set [9] the target is unchanged. Put plainly: Positive allosteric modulation of rat mGlu5 receptor assessed as calcium mobilization by cell based fluorescence assay. Format: functional.
A further data set concerns Brain. Put plainly: Fraction unbound in rat brain. The class given is ADME, tissue-based.

The source made the active and inactive calls. No cut-off for these calls is given here.

Chain of Metabotropic glutamate receptor 5 (Rattus norvegicus) (P31424 21-1203 limits assumed): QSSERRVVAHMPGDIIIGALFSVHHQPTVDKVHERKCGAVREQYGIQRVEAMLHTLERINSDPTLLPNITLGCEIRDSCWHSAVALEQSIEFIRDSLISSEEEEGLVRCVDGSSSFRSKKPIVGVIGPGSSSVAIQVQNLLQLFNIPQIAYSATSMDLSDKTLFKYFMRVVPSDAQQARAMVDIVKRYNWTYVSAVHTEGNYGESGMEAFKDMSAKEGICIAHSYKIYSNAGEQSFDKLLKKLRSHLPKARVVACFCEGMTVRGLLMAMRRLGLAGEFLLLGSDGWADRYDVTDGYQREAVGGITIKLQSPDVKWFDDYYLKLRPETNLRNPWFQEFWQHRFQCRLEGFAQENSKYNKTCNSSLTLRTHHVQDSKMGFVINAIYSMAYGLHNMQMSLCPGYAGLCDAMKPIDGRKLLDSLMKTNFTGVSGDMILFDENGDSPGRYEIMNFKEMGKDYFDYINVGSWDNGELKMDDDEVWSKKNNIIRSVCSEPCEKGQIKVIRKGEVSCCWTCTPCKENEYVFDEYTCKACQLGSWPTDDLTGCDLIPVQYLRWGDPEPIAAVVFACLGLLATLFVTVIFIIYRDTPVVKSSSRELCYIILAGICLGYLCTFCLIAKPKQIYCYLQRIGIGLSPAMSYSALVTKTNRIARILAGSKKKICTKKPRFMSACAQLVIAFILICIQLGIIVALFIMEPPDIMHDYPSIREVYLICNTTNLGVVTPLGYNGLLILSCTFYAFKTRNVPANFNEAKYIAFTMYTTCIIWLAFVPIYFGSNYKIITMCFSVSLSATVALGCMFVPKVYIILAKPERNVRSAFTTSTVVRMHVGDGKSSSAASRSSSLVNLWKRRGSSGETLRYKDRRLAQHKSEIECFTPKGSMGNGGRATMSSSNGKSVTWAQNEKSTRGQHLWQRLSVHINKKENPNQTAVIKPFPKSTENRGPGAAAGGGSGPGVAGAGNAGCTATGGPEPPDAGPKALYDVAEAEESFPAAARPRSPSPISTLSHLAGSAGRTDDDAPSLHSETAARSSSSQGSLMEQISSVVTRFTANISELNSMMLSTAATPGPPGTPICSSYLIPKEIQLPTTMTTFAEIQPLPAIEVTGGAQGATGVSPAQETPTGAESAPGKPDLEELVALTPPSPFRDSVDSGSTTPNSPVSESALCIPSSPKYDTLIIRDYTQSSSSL
Chain of Metabotropic glutamate receptor 5 (P31424 whole entry): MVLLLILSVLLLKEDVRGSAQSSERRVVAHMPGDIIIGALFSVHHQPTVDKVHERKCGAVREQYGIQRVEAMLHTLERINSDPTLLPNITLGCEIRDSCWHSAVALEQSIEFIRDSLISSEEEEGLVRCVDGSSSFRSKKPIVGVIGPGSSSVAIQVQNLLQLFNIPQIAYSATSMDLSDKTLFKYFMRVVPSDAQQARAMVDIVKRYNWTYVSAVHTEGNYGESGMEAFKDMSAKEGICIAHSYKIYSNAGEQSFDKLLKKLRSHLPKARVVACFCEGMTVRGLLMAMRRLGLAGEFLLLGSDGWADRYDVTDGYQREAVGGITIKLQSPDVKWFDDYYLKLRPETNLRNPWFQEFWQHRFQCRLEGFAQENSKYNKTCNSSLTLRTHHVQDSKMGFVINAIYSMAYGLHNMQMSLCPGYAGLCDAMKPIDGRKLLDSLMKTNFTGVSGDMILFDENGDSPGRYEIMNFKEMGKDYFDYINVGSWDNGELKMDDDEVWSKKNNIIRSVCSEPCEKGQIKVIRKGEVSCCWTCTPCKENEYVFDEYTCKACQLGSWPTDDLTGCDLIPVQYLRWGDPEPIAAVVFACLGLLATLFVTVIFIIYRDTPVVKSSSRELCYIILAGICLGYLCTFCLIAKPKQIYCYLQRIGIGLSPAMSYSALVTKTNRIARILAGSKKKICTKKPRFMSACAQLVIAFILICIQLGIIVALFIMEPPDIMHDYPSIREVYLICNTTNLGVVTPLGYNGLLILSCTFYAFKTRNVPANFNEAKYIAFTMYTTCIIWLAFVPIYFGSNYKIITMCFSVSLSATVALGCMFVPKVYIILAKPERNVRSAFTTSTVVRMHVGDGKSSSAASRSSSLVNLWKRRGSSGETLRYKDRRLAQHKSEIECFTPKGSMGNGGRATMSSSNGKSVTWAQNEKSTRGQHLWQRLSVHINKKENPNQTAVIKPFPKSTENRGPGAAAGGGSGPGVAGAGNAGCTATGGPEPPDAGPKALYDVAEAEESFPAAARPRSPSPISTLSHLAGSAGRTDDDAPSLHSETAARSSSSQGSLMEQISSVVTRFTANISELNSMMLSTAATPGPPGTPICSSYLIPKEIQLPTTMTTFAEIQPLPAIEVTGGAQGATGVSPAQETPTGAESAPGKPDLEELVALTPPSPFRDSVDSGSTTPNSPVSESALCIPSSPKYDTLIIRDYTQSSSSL
Chain of Metabotropic glutamate receptor 3 (Rattus norvegicus) (P31422 23-879 limits assumed): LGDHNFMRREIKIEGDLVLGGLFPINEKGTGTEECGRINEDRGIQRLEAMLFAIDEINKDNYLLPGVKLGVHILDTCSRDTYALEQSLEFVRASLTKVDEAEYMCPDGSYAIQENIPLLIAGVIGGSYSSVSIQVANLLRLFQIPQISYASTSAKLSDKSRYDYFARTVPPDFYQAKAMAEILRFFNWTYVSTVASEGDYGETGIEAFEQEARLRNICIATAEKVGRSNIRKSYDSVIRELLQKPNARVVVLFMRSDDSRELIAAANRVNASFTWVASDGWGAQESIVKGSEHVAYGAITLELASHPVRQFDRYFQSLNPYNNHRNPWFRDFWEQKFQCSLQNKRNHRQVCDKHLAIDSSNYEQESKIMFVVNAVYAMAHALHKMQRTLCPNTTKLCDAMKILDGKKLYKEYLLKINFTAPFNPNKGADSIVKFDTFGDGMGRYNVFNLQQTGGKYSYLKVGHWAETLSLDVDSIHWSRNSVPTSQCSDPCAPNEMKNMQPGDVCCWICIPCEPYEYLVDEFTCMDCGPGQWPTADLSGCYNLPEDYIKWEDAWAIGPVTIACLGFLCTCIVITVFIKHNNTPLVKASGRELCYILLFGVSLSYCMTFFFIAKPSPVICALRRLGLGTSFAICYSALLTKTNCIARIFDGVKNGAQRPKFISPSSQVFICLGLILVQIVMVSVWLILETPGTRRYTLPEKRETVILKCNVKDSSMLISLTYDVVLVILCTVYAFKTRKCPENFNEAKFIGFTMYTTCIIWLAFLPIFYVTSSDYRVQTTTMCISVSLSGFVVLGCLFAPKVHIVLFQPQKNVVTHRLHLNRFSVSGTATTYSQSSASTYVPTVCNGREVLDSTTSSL
Chain of Metabotropic glutamate receptor 3 (P31422 whole entry): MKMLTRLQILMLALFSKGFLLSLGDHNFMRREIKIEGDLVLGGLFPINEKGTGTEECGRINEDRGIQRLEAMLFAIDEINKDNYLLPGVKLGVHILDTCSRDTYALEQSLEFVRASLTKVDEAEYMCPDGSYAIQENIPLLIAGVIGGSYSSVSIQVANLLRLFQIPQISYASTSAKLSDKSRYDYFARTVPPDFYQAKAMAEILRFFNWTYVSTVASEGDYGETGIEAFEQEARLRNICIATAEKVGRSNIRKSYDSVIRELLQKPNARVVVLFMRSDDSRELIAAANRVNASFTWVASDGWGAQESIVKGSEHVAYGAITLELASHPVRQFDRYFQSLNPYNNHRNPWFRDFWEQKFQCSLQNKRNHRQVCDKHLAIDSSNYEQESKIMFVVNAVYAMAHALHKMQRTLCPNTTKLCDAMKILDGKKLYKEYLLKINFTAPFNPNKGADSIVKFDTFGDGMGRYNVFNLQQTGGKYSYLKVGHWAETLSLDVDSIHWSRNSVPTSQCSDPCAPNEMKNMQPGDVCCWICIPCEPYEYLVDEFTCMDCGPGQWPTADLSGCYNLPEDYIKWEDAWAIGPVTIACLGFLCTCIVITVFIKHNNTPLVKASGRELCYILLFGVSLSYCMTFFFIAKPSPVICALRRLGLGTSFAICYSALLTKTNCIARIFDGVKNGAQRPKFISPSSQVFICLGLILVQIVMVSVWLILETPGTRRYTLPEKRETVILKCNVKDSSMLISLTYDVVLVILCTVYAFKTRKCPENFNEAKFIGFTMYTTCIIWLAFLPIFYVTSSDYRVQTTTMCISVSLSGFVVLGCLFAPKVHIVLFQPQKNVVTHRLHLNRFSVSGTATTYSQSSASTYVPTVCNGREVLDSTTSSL

By EC50 is commonly meant the concentration giving half of the maximal effect. The term clearance denotes a measure of how efficiently the substance is removed, as volume per time. High values mean a high capacity for elimination, low ones a low capacity for elimination. Usually IC50 stands for the concentration needed to halve the response being measured. What is called half-life is the time in which the quantity being followed falls by half. The low end stands for fast loss, the high end for slow loss. As for `C[C@@H]1CN(c2cncc(F)c2)C(=O)c2cc(COc3ccc(Cl)cn3)nn21`, the EC50 in data set [1] is above 30 µM. The Fu in the data set on Plasma is given as 0.092. This molecule showed a clearance in data set [2] of 50 mL/min/kg. In data set [3], the IC50 was 481 nM. For the same molecule, the half-life in data set [4] was determined as 30 min. For the same molecule, in data set [5], the Vd came out at 1.9 L/kg. For the same molecule, in data set [6], the Activity turned out to be 1.85%.

Take `C[C@@H]1CN(c2cccnc2)C(=O)c2cc(COc3ccc(Cl)cn3)nn21`: the EC50 in [1] was above 30 µM. This molecule showed a Fu with Plasma of 0.118. Moreover, the clearance in [2] worked out at 50 mL/min/kg. The IC50 in data set [3] is 608 nM. The molecule also came in with a half-life in [4] of 21 min. In addition, the Vd in [5] is 1.2 L/kg. Besides, the Activity in data set [6] was 1.73%.

On to `C[C@@H]1CN(c2cccc(Cl)c2)C(=O)c2cc(COc3ccc(F)cn3)nn21`, for which the EC50 in data set [1] is 1.85 µM. In the data set with Plasma, this molecule yielded a Fu of 0.034. The outcome in [7] was Active. In addition, the IC50 in data set [3] was 145 nM. Moreover, the Activity in [8] amounted to 19.2%; in [6], 2.3%.

`C[C@@H]1CN(c2ccc(F)cc2)C(=O)c2cc(COc3ccc(Cl)cn3)nn21`: the EC50 in data set [1] amounted to 2.92 µM. The same molecule displayed a Fu in the data set with Plasma of 0.034. This molecule also had a clearance in [2] of 29 mL/min/kg. In data set [3], the IC50 amounted to 605 nM. In addition, the result in [9] was Active. Further, the values for the Activity in data set [8] and in data set [6] were 81.4% and 1.84%, respectively. In data set [4], this molecule had a half-life of 141 min. Besides, the Vd in data set [5] is 5.2 L/kg.

Take `C[C@@H]1CN(c2cc(F)ccc2F)C(=O)c2cc(COc3ccc(F)cn3)nn21`: the EC50 in data set [1] was above 10 µM. This molecule also displayed a Fu with Plasma of 0.089. Also, in data set [7], the outcome was Active. In [3], the IC50 was found to be 123 nM. The Activity in [8] came out at 18.8%; in data set [6], 2.62%.

`C[C@@H]1CN(c2ccccn2)C(=O)c2cc(COc3ccc(Cl)cn3)nn21`: the EC50 in data set [1] is above 30 µM. This molecule registered a Fu in the data set with Plasma of 0.051. Besides, in data set [3], the IC50 is 328 nM. In [6], the Activity came out at 1.07%.

`C[C@@H]1CN(c2c(F)cccc2F)C(=O)c2cc(COc3ccc(F)cn3)nn21`: in [1], the EC50 was found to be 1.23 µM. Further, the Fu in the data set on Plasma is on record as 0.064. In addition, the outcome in data set [7] was Active. For the same molecule, the IC50 in data set [3] worked out at 181 nM. Also, the Activity in data set [8] worked out at 50.8%; in [6], 1.49%.

For the molecule `Cc1cccc(N2C[C@@H](C)n3nc(COc4ccc(F)cn4)cc3C2=O)c1`, the EC50 in data set [1] was above 10 µM. In the data set on Plasma, this molecule showed a Fu of 0.051. Moreover, in data set [7], the outcome was Active. Further, the IC50 in data set [3] stood at 216 nM. Moreover, the Activity in data set [8] is 36.6%; in data set [6], 1.93%.

Turning to `C[C@@H]1CN(c2ccccc2F)C(=O)c2cc(COc3ccc(F)cn3)nn21`, the EC50 in data set [1] was above 10 µM. Moreover, in the data set with Plasma, the Fu was determined as 0.098. Also, the result in data set [7] was Active. For the same molecule, in [3], the IC50 amounted to 162 nM. For the same molecule, the results for the Activity in [8] and in data set [6] were 29.1% and 1.53%, respectively.

On to `C[C@@H]1CN(c2ccc(F)cc2)C(=O)c2cc(COc3ccc(F)cc3)nn21`, for which the EC50 in data set [1] stood at 0.092 µM. The Fu in the data set with Plasma was 0.06. The molecule also registered a clearance in [2] of 40 mL/min/kg. The IC50 in data set [3] was 462 nM. In addition, the outcome in data set [9] was Active. The Activity in data set [8] turned out to be 87%; in [6], 2.09%. The half-life in [4] was 95 min. For the same molecule, the Vd in data set [5] came out at 3.5 L/kg.

As for `CCOc1ccc(OCc2cc3n(n2)[C@H](C)CN(c2ccc(F)cc2)C3=O)cc1`, the EC50 in [1] was above 30 µM. In the data set with Plasma, this molecule registered a Fu of 0.005. In addition, the clearance in data set [2] amounted to 82 mL/min/kg. Besides, the IC50 in data set [3] was found to be 1160 nM. This molecule also had a half-life in data set [4] of 32 min. Also, the Vd in data set [5] came out at 2.2 L/kg. In addition, in data set [6], the Activity worked out at 3.39%.

Turning to `C[C@@H]1CN(c2ccc(F)cc2)C(=O)c2cc(COc3ccc(F)cn3)nn21`, in data set [1], the EC50 was above 10 µM. The Fu in the data set on Plasma came out at 0.135. Moreover, the outcome in [7] was Active. This molecule also yielded a clearance in data set [2] of 82 mL/min/kg. The IC50 in [3] worked out at 539 nM. For the same molecule, the values for the Activity in data set [8] and in [6] were 46.5% and 1.71%, respectively. In addition, the half-life in data set [4] was 88 min. For the same molecule, the Vd in data set [5] came out at 6.6 L/kg.

On to `C[C@@H]1CN(c2cccc(F)c2F)C(=O)c2cc(COc3ccc(F)cn3)nn21`, for which the EC50 in data set [1] turned out to be 2.11 µM. Besides, the Fu with Plasma is 0.092. Moreover, the result in [7] was Active. Also, the IC50 in data set [3] stood at 184 nM. Also, the Activity in [8] was determined as 21%; in [6] it was 2.15%.

As for `C[C@@H]1CN(c2cnccc2F)C(=O)c2cc(COc3ccc(Cl)cn3)nn21`, the EC50 in data set [1] was above 30 µM. For the same molecule, the Fu in the data set on Plasma is 0.085. Moreover, the 50% inhibitory concentration (IC50) in data set [3] was 482 nM. In addition, in [6], the Activity was determined as 1.45%.

As to `C[C@@H]1CN(c2cncc(C#N)c2)C(=O)c2cc(COc3ccc(Cl)cn3)nn21`, the EC50 in data set [1] is above 30 µM. The Fu with Plasma was determined as 0.078; in the data set with Brain it was 0.033. Moreover, the clearance in [2] is 22 mL/min/kg. Also, the IC50 in data set [3] was determined as 605 nM. The half-life in data set [4] is 59 min. The Vd in data set [5] is 1.4 L/kg. Besides, the Activity in [6] turned out to be 1.08%.

On to `C[C@@H]1CN(c2cccc(F)c2)C(=O)c2cc(COc3ccc(F)cn3)nn21`, for which the EC50 in data set [1] amounted to 2.72 µM. The Fu in the data set on Plasma is 0.094. In data set [7], the result was Active. The half-maximal inhibitory concentration (IC50) in data set [3] is 192 nM. In addition, the Activity in [8] stood at 9.71%; in data set [6], 1.44%.

In the case of `Cc1ccccc1N1C[C@@H](C)n2nc(COc3ccc(F)cn3)cc2C1=O`, the EC50 in data set [1] was above 10 µM. For the same molecule, the outcome in data set [7] was Active. Besides, in [3], the IC50 turned out to be 346 nM. In addition, the Activity came to 35.8% in [8] and 1.72% in data set [6].

Turning to `COc1cccc(N2C[C@@H](C)n3nc(COc4ccc(F)cn4)cc3C2=O)c1`, in data set [1], the EC50 is above 10 µM. Also, the result in [7] was Active. In addition, in data set [3], the IC50 was found to be 198 nM. In addition, the Activity in [8] was 59.7%; in data set [6], 1.02%.

For the molecule `C[C@@H]1CN(c2ccccn2)C(=O)c2cc(COc3ccc(F)cn3)nn21`, the EC50 in data set [1] was 3.52 µM. Moreover, the result in data set [7] was Active. For the same molecule, the IC50 in data set [3] amounted to 915 nM. The Activity in [8] came to 3.71%; in [6], 0.96%.

For the molecule `Cc1cccc(OCc2cc3n(n2)[C@H](C)CN(c2ccc(F)cc2)C3=O)c1`, the EC50 in [1] was above 10 µM. In addition, the result in data set [7] was Active. For the same molecule, the IC50 in data set [3] was determined as 1440 nM. The Activity in data set [8] was 39.7%; in data set [6], 2.35%.

With `C[C@@H]1CN(c2ccccc2Cl)C(=O)c2cc(COc3ccc(F)cn3)nn21`, the EC50 in [1] worked out at 1.01 µM. In addition, in the data set with Plasma, the Fu is 0.054. Also, the outcome in data set [7] was Active. Also, the IC50 in data set [3] came out at 141 nM. Besides, the Activity in data set [8] was 8.78%; in data set [6] it was 1.37%.

Consider `C[C@@H]1CN(c2ccc(F)cn2)C(=O)c2cc(COc3ccc(F)cn3)nn21`, for which, in data set [1], the EC50 amounted to 9.74 µM. Further, the result in [7] was Active. The IC50 in data set [3] worked out at 349 nM. Besides, the results for the Activity in data set [8] and in data set [6] were 7% and 1.31%, respectively.

These data come from ChEMBL document CHEMBL3616441, “Discovery of a Selective and CNS Penetrant Negative Allosteric Modulator of Metabotropic Glutamate Receptor Subtype 3 with Antidepressant and Anxiolytic Activity in Rodents” (J Med Chem, 2015).
